What all share (format): functional
Assay [1] deals with Mus musculus. Description: Compound was tested for Trypanocidal Activity in mice at 100 mg/kg; 3/10.
Assay [2] relates to Mus musculus. As to the kind of experiment: Compound was tested for Trypanocidal Activity in mice at 40 mg/kg; 12/25.
Assay [3] has as its system Mus musculus. Description: Compound was tested for Trypanocidal Activity in mice at 6 mg/kg; 0/5.
The subject of assay [4] is Mus musculus. As to the kind of experiment: Compound was tested for Trypanocidal Activity in mice at 25 mg/kg; 1/20.
Assay [5] has as its system Mus musculus. As to the kind of experiment: Compound was tested for Trypanocidal Activity in mice at 10 mg/kg; 0/5.
For assay [6], the system named is Mus musculus. As to the kind of experiment: Compound was tested for Trypanocidal Activity in mice at 60 mg/kg; 9/25. A digest of the protocol:
(§1)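 Female Swiss-Webster mice (20–25 g) were infected ip with 5×10^4 T. brucei EATRO 110 organisms in fresh mouse blood diluted with minimum essential medium. Groups of 5 or 10 received a single ip dose in normal saline (solution or milled suspension, 20 μL/g) 6 h post-infection. Deaths within 72 h were scored as toxic. Survivors aparasitemic at 28 days (tail-blood wet films, phase contrast) counted as cures. ED50 was computed by Bliss/Litchfield–Wilcoxon, excluding toxic dosages.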

The test system of assay [7] is Mus musculus. Description: Compound was tested for Trypanocidal Activity in mice at 15 mg/kg; 0/10.
Assay [8] deals with Mus musculus. Description: Compound was tested for Trypanocidal Activity in mice at 150 mg/kg; 1/5.
The subject of assay [9] is Mus musculus. Description: Compound was tested for Trypanocidal Activity in mice at 40 mg/kg; 9/10.
Assay [10] concerns Mus musculus. As to the kind of experiment: Compound was tested for Trypanocidal Activity in mice at 60 mg/kg; 7/10. Put shortly: as §1
Assay [11] relates to Mus musculus. Description: Compound was tested for Trypanocidal Activity in mice at 15 mg/kg; 10/10.
The subject of assay [12] is Mus musculus. As to the kind of experiment: Compound was tested for Trypanocidal Activity in mice at 25 mg/kg; 10/10.
Assay [13] relates to Mus musculus. As to the kind of experiment: Compound was tested for Trypanocidal Activity in mice at 2.5 mg/kg; 6/25.
The test system of assay [14] is Mus musculus. As to the kind of experiment: Compound was tested for Trypanocidal Activity in mice at 6 mg/kg; 32/45.
For assay [15], the system named is Mus musculus. Description: Compound was tested for Trypanocidal Activity in mice at 4 mg/kg; 24/45.
For assay [16], the species on record is Mus musculus. Description: Effective dose against Trypanosoma brucei infection in mice. A digest of the protocol: as §1
Assay [17] has as its system Mus musculus. Description: Compound was tested for Trypanocidal Activity in mice at 10 mg/kg; 22/30.
In assay [18] the test system is Mus musculus. Description: Compound was tested for Trypanocidal Activity in mice at 1.5 mg/kg; 0/10.
In assay [19] the test system is Mus musculus. As to the kind of experiment: Compound was tested for Trypanocidal Activity in mice at 100 mg/kg; 1/5.
The subject of assay [20] is Mus musculus. As to the kind of experiment: Compound was tested for Trypanocidal Activity in mice at 1.0 mg/kg; 8/10.
Assay [21] deals with Mus musculus. Description: Compound was tested for Trypanocidal Activity in mice at 0.4 mg/kg; 19/35.
For assay [22], the system named is Mus musculus. Description: Compound was tested for Trypanocidal Activity in mice at 1.5 mg/kg; 10/10.
The test system of assay [23] is Mus musculus. As to the kind of experiment: Compound was tested for Trypanocidal Activity in mice at 0.15 mg/kg; 0/10.
The subject of assay [24] is Mus musculus. As to the kind of experiment: Compound was tested for Trypanocidal Activity in mice at 60 mg/kg; 0/5.
The subject of assay [25] is Mus musculus. Description: Compound was tested for Trypanocidal Activity in mice at 40 mg/kg; 0/5.
For assay [26], the system named is Mus musculus. As to the kind of experiment: Compound was tested for Trypanocidal Activity in mice at 0.25 mg/kg; 0/30.
In assay [27] the test system is Mus musculus. Description: Compound was tested for Trypanocidal Activity in mice at 6 mg/kg; 20/20.
The subject of assay [28] is Mus musculus. Description: Compound was tested for Trypanocidal Activity in mice at 10 mg/kg; 10/10.
Assay [29] relates to Mus musculus. Description: Compound was tested for Trypanocidal Activity in mice at 25 mg/kg; 4/5.
The test system of assay [30] is Mus musculus. As to the kind of experiment: Compound was tested for Trypanocidal Activity in mice at 2.5 mg/kg; 20/20.
For assay [31], the system named is Mus musculus. Description: Compound was tested for Trypanocidal Activity in mice at 0.6 mg/kg; 20/30.
Assay [32] relates to Mus musculus. As to the kind of experiment: Compound was tested for Trypanocidal Activity in mice at 4 mg/kg; 9/10.
Assay [33] relates to Mus musculus. As to the kind of experiment: Compound was tested for Trypanocidal Activity in mice at 40 mg/kg; 10/10.
Assay [34] deals with Mus musculus. Description: Compound was tested for Trypanocidal Activity in mice at 1.5 mg/kg; 0/20.
The test system of assay [35] is Mus musculus. Description: Compound was tested for Trypanocidal Activity in mice at 100 mg/kg; 0/5.
Assay [36] concerns Mus musculus. Description: Compound was tested for Trypanocidal Activity in mice at 60 mg/kg; toxic deaths; 1/10.
Assay [37] concerns Mus musculus. As to the kind of experiment: Tested for Trypanocidal Activity in mice at 10 mg/kg; 17/20. Put shortly:
as §1

The test system of assay [38] is Mus musculus. Description: Compound was tested for Trypanocidal Activity in mice at 6 mg/kg; 14/30.
In assay [39] the test system is Mus musculus. Description: Compound was tested for Trypanocidal Activity in mice at 4 mg/kg; 10/30.
Assay [40] has as its system Mus musculus. As to the kind of experiment: Compound was tested for Trypanocidal Activity in mice at 2.5 mg/kg; 5/30.
Assay [41] deals with Mus musculus. As to the kind of experiment: Compound was tested for Trypanocidal Activity in mice at 40 mg/kg; 13/15.
Assay [42] relates to Mus musculus. Description: Compound was tested for Trypanocidal Activity in mice at 10 mg/kg; 11/30.
Assay [43] deals with Mus musculus. As to the kind of experiment: Compound was tested for Trypanocidal Activity in mice at 25 mg/kg; 16/20.
The subject of assay [44] is Mus musculus. Description: Compound was tested for Trypanocidal Activity in mice at 4 mg/kg; 0/10.
For assay [45], the system named is Mus musculus. Description: Compound was tested for Trypanocidal Activity in mice at 6 mg/kg; 0/20.
Assay [46] deals with Mus musculus. Description: Compound was tested for Trypanocidal Activity in mice at 60 mg/kg; 5/5.
Assay [47] relates to Mus musculus. As to the kind of experiment: Compound was tested for Trypanocidal Activity in mice at 15 mg/kg; 14/25.
Assay [48] deals with Mus musculus. Description: Compound was tested for Trypanocidal Activity in mice at 0.4 mg/kg; 24/45.
Assay [49] relates to Mus musculus. Description: Compound was tested for Trypanocidal Activity in mice at 0.6 mg/kg; 23/25.
Assay [50] has as its system Mus musculus. As to the kind of experiment: Compound was tested for Trypanocidal Activity in mice at 0.15 mg/kg; 6/20.
The test system of assay [51] is Mus musculus. Description: Compound was tested for Trypanocidal Activity in mice at 1.5 mg/kg; 19/20.
In assay [52] the test system is Mus musculus. As to the kind of experiment: Compound was tested for Trypanocidal Activity in mice at 6 mg/kg; 10/10.
Assay [53] has as its system Mus musculus. Description: Compound was tested for Trypanocidal Activity in mice at 100 mg/kg; 5/5.
Assay [54] relates to Mus musculus. As to the kind of experiment: Compound was tested for Trypanocidal Activity in mice at 2.5 mg/kg; 9/10.
For assay [55], the system named is Mus musculus. Description: Compound was tested for Trypanocidal Activity in mice at 0.06 mg/kg; 0/10.
Assay [56] concerns Mus musculus. As to the kind of experiment: Compound was tested for Trypanocidal Activity in mice at 25 mg/kg; 3/5.
Assay [57] concerns Mus musculus. Description: Compound was tested for Trypanocidal Activity in mice at 40 mg/kg; 5/5.
The test system of assay [58] is Mus musculus. As to the kind of experiment: Compound was tested for Trypanocidal Activity in mice at 0.25 mg/kg; 28/40.
The subject of assay [59] is Mus musculus. Description: Compound was tested for Trypanocidal Activity in mice at 4 mg/kg; 10/10.
In assay [60] the test system is Mus musculus. Description: Compound was tested for Trypanocidal Activity in mice at 150 mg/kg; 3/5.
Assay [61] has as its system Mus musculus. As to the kind of experiment: Compound was tested for Trypanocidal Activity in mice at 1.0 mg/kg; 9/10.
Assay [62] concerns Mus musculus. As to the kind of experiment: Compound was tested for Trypanocidal Activity in mice at 15 mg/kg; 3/5.
Assay [63] relates to Mus musculus. Description: Compound was tested for Trypanocidal Activity in mice at 10 mg/kg; 5/5.
Assay [64] concerns Mus musculus. Description: Compound was tested for Trypanocidal Activity in mice at 0.1 mg/kg; 1/10.

Each structure is given as a SMILES string.

Regarding `C/C(=N\NC(=N)N)c1cc(/C(C)=N/NC(=N)N)cc([N+](=O)[O-])c1.Cl`, the Cures/total in assay [1] is on record as 3; in assay [2], 12; in [3] it was 0; in assay [4], 1; in [5], 0; in assay [6], 9. The Cures/total in [7] was 0; in assay [8], 1.

For `C/C(=N\NC(=N)N)c1cccc(/C(C)=N/NC(=N)N)c1.Cl` [BIS(GUANYLHYDRAZONE) ;2M HYDROCHLORIDE], the Cures/total worked out at 9 in assay [9]; 7 in assay [10]; 10 in [12]; 6 in assay [13]; 32 in assay [14]; 24 in assay [15]. The Cures/total in assay [17] is given as 22; in assay [18], 0; in assay [19], 1. In addition, in assay [11], the “Mice cured (number)” value is on record as 10. In assay [16], this compound returned an ED50 of 4.2 mg/kg.

Turning to `C/C(=N\NC(=N)N)c1cc(/C(C)=N/NC(=N)N)cc(/C(C)=N/NC(=N)N)c1.Cl`, the Cures/total stood at 8 in [20]; 19 in assay [21]; 10 in assay [22]; 0 in [23]; 0 in assay [24]; 0 in [25]. In addition, the Cures/total in assay [26] came out at 0; in [27] it was 20; in [28], 10; in [29], 4; in assay [30], 20; in assay [31], 20. Besides, the Cures/total in assay [32] was 9. Moreover, in assay [11], the “Mice cured (number)” value worked out at 10. It took a dose of 0.47 mg/kg to reach the 50% effect level in assay [16] (ED50).

Take `CCO.COc1cc(/C(C)=N/NC(=N)N)cc(/C(C)=N/NC(=N)N)c1.Cl`: the “Mice cured (number)” value in assay [11] amounted to 10. Besides, the Cures/total was 10 in assay [33]; 0 in assay [34]; 10 in assay [12]; 0 in assay [35]; 1 in [36]; 17 in assay [37]. Also, the Cures/total in assay [38] stood at 14; in assay [39] it was 10; in assay [40] it was 5. This compound also came in with an ED50 in [16] of 5.4 mg/kg.

For the compound `C/C(=N\NC(=N)N)c1ccc(/C(C)=N/NC(=N)N)s1.CC(C)O.Cl`, the Cures/total in assay [41] is given as 13; in [42] it was 11; in assay [43] it was 16; in assay [44], 0; in assay [45], 0; in assay [46], 5. In addition, the Cures/total is 14 in [47] and 1 in assay [19]. In addition, the 50% effective dose (ED50) in assay [16] amounted to 14 mg/kg.

In the case of `CC(=O)NCC(=O)O.N=C(N)c1ccc(/N=N/Nc2ccc(C(=N)N)cc2)cc1` [DIMINAZEN ACETURATE], the Cures/total in assay [48] is 24; in [49] it was 23; in assay [50], 6; in [51], 19; in assay [52] it was 10; in [53], 5. In addition, the Cures/total is 9 in assay [54]; 0 in assay [55]; 3 in assay [56]; 5 in [57]; 28 in assay [58]; 10 in assay [59]. Further, the Cures/total in [60] was 3; in assay [46], 5; in assay [61], 9; in assay [62], 3; in assay [63] it was 5; in assay [64], 1. Also, in assay [16], it took a dose of 0.24 mg/kg to reach the 50% effect level (ED50).

For orientation: ED50 means the dose at which the effect has come halfway, by size or by number of responders. Higher therefore signals weaker potency.

For the origin of these results see ChEMBL document CHEMBL1122798, “Trypanocidal 1,3-arylene diketone bis(guanylhydrazone)s. Structure-activity relationships among substituted and heterocyclic analogues” (1984).
